Laboratory results taken from ChEMBL document CHEMBL1143576, “Discovery of 2-arylthiazolidine-4-carboxylic acid amides as a new class of cytotoxic agents for prostate cancer” (J Med Chem, 2005).
pIC50: −log10 of the molar value.

Legend:
[1] = system: RH7777; experiment: Antiproliferative effect against RH7777 cell line using sulforhodamine B(SRB) assay; assay type: functional, cell-based; conditions: Rattus norvegicus
Outline: (§1)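 Cells seeded at 1000 to 5000 per well, depending on growth rate, and exposed to a range of concentrations for 96 h, in three to five replicates. Stocks were 5 to 20 mM in DMSO, diluted into complete medium. Endpoint cell number was measured by SRB: 10% trichloroacetic acid fixation, 0.4% SRB stain, absorbance at 540 nm.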

[2] = system: TSU; experiment: Antiproliferative activity against prostate cancer TSU-Pr1 cell line using sulforhodamine B(SRB) assay; assay type: functional, cell-based; conditions: Homo sapiens; outline: as §1
[3] = system: DU-145; experiment: Antiproliferative activity against prostate cancer DU-145 cell line using sulforhodamine B(SRB) assay; assay type: functional, cell-based; conditions: Homo sapiens; outline: as §1
[4] = system: LNCaP; experiment: Antiproliferative activity against prostate cancer LNCaP Cell line using sulforhodamine B(SRB) assay; assay type: functional, cell-based; conditions: Homo sapiens, Prostate gland; outline: as §1
[5] = system: PPC-1; experiment: Antiproliferative activity against prostate cancer PPC-1 cell line using sulforhodamine B(SRB) assay; assay type: functional, cell-based; conditions: Homo sapiens; outline: as §1
[6] = system: PC-3; experiment: Antiproliferative activity against prostate cancer PC-3 cell line using sulforhodamine B(SRB) assay; assay type: functional, cell-based, Homo sapiens; conditions: for pIC50: Homo sapiens, PC-3, read-out: IC50; outline: as §1
[7] = system: PC-3; experiment: Induction of apoptosis in human PC-3 cell line at 20 uM concentration after 72 hr; assay type: functional
Outline: (§2)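 Cells were exposed to compound for 72 h. Cytoplasmic DNA-histone complexes (mono- and oligonucleosomes) were quantified by sandwich ELISA using monoclonal antibodies against DNA and histones. The enrichment factor is the OD405 ratio of treated to untreated cells.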

[8] = system: PC-3; experiment: Induction of apoptosis in human PC-3 cell line at 5 uM concentration after 72 hr; assay type: functional; outline: as §2
[9] = system: LNCaP; experiment: Induction of apoptosis in human LNCaP Cell line at 2 uM concentration after 72 hr; assay type: functional; outline: as §2
[10] = system: PC-3; experiment: Induction of apoptosis in human PC-3 cell line at 10 uM concentration after 72 hr; assay type: functional; outline: as §2
[11] = system: LNCaP; experiment: Induction of apoptosis in human LNCaP Cell line 10at uM concentration after 72 hr; assay type: functional; outline: as §2
[12] = system: PC-3; experiment: Induction of apoptosis in human PC-3 cell line at 2 uM concentration after 72 hr; assay type: functional; outline: as §2
[13] = system: LNCaP; experiment: Induction of apoptosis in human LNCaP Cell line at 5 uM concentration after 72 hr; assay type: functional; outline: as §2
[14] = system: LNCaP; experiment: Induction of apoptosis in human LNCaP Cell line 20 at uM concentration after 72 hr; assay type: functional; outline: as §2
[15] = system: RH7777 (Rattus norvegicus); experiment: Antiproliferative effect against RH7777 cell line using sulforhodamine B(SRB) assay; No activity
[16] = system: RH7777; experiment: Induction of apoptosis in rat RH7777 cell line at 10 uM concentration after 72 hr
[17] = system: RH7777; experiment: Induction of apoptosis in rat RH7777 cell line at 5 uM concentration after 72 hr
[18] = system: LNCaP; experiment: Induction of apoptosis in human LNCaP Cell line at 10 uM concentration after 72 hr; assay type: functional; outline: as §2
[19] = system: RH7777 (Rattus norvegicus); experiment: Induction of apoptosis in rat RH7777 cell line at 2 uM concentration after 72 hr

SMILES | pIC50 [3] | pIC50 [4] | pIC50 [6] | pIC50 [1] | pIC50 [2] | pIC50 [5] | also measured
CCCCCCCCCCCCCCCCCCNC(=O)[C@H]1CSC(c2ccc(F)cc2)N1 (some centres undefined) | 5.24 | 5.72 | 5.17 | 4.76 | 5.27 | 5.68 | 
CCCCCCCCCCCCCCCCCCNC(=O)[C@H]1CSC(c2ccc(Br)cc2)N1 (some centres undefined) | 4.86 | 5.29 | 4.76 | < 4.70 | 4.74 | 5.43 | 
CCCCCCCCCCCCCCCCCCNC(=O)[C@H]1CSC(CCCCCCCCCCCC)N1 (some centres undefined) | 5.05 | 4.92 | 4.82 | ~4.70 | 4.97 | 4.89 | 
CCCCCCCCCCCCCCCCCCNC(=O)[C@H]1CSC(c2ccc(C)cc2)N1 (some centres undefined) | 4.98 | 5.72 | 4.89 | < 4.70 | 5.10 | 5.72 | 
CCCCCCCCCCCCCCCCCCNC(=O)c1csc(-c2ccccc2)n1 | < 4.70 | < 4.70 | < 4.70 | < 4.70 | < 4.70 | < 4.70 | 
CCCCCCCCCCCCCCCCCCNC(=O)[C@H]1CSC(Cc2ccccc2)N1 (some centres undefined) | 4.82 | 5.36 | 4.79 | < 4.70 | 4.95 | 5.40 | 
CCCCCCCCCCCCCCCCCCNC(=O)[C@H]1CSC(c2ccc([N+](=O)[O-])cc2)N1 (some centres undefined) | 4.82 | 5.08 | ~4.70 | ~4.70 | 4.80 | 4.82 | 
CCCCCCCCCCCCCCCCCCNC(=O)[C@H]1CSC(c2cccnc2)N1 (some centres undefined) | 5.12 | 5.44 | 5.04 | 4.98 | 5.11 | 5.54 | 
CCCCCCCCCCCCCCCCCCNC(=O)[C@H]1CSC(c2ccccc2)N1S(C)(=O)=O (some centres undefined) | < 4.70 | < 4.70 | < 4.70 | < 4.70 | < 4.70 | < 4.70 | 
CCCCCCCCCCCCCCCCCCNC(=O)[C@H]1CSC(c2cc(F)cc(F)c2)N1 (some centres undefined) | < 4.70 | 4.95 | < 4.70 | < 4.70 | < 4.70 | 4.97 | 
CCCCCCCCCCCCCCCCCCNC(=O)[C@H]1CSC(c2ccccc2)N1C(C)=O (some centres undefined) | ~4.70 | 4.79 | ~4.70 | < 4.70 | < 4.70 | 4.90 | 
CCCCCCCCCCCCCCCCCCNC(=O)[C@H]1CSC(c2ccc(F)c(Br)c2)N1 (some centres undefined) | 4.95 | 5.52 | 4.87 | 4.70 | 4.85 | 5.33 | 
CCCCCCCCCCCCCCCCCCNC(=O)[C@H]1CSC(c2c[nH]c3ccccc23)N1 (some centres undefined) | 5.05 | 5.68 | 4.94 | < 4.70 | 5.36 | 5.89 | 
CCCCCCCCCCCCCCCCCCNC(=O)[C@H]1CSC(c2ccc(-c3ccccc3)cc2)N1 (some centres undefined) | < 4.70 | < 4.70 | < 4.70 | < 4.70 | < 4.70 | < 4.70 | 
CCCCCCCCCCCCCCCCCCNC(=O)[C@H]1CSC(c2ccccc2)N1.Cl (some centres undefined) | 5.27 | 5.68 | 5.11 | 4.59 | 5.30 | 5.70 | Apoptosis [7]: 12.7; Apoptosis [8]: 2.3; Apoptosis [9]: 4.5; Apoptosis [10]: 3.4; Apoptosis [11]: 37.1; Apoptosis [12]: 1.4; Apoptosis [13]: 45.2; Apoptosis [14]: 26.1
CCCCCCCCCCCCCCCCCCNC(=O)[C@H]1CSC(c2ccoc2)N1 (some centres undefined) | 5.18 | 5.77 | 5.09 | 4.98 | 5.38 | 5.96 | 
CCCCCCCCCCCCCCCCCCNC(=O)[C@H]1CSC(c2ccc(OC)c(OC)c2)N1 (some centres undefined) | 5.35 | 6.07 | 5.28 | 4.99 | 5.62 | 6.24 | 
CCCCCCCCCCCCCCCCCCNC(=O)[C@H]1CSC(c2ccc(NC(C)=O)cc2)N1 (some centres undefined) | 5.51 | 5.89 | 5.25 | 4.68 | 6.03 | 6.26 | 
CCCCCCCCCCCCCCNC(=O)[C@H]1CSC(c2ccccc2)N1.Cl (some centres undefined) | 5.62 | 5.85 | 5.52 | 5.47 | 5.70 | 5.89 | Apoptosis [16]: 2.5; Apoptosis [17]: 3.2; Apoptosis [8]: 18.7; Apoptosis [18]: 80.7; Apoptosis [9]: 14.1; Apoptosis [10]: 54; Apoptosis [19]: 2.6; Apoptosis [12]: 1.8; Apoptosis [13]: 75.4

Now from value to compound, other results behind:

pIC50 [3] | pIC50 [4] | pIC50 [6] | SMILES | pIC50 [1] | pIC50 [2] | pIC50 [5] | also measured
5.28 | 5.80 | 5.22 | CCCCCCCCCCCCCCCCCCNC(=O)[C@H]1CSC(c2ccc(N(C)C)cc2)N1 (some centres undefined) | < 4.70 | 5.52 | 5.96 | 
< 4.70 | 4.88 | < 4.70 | CCCCCCCCCCCCCCCCCCNC(=O)[C@H]1CSC(c2c(Cl)cccc2Cl)N1 (some centres undefined) | < 4.70 | 4.70 | 4.77 | 
5.24 | 5.77 | 5.17 | CCCCCCCCCCCCCCCCCCNC(=O)[C@H]1CSC(c2cccc(O)c2)N1 (some centres undefined) | 4.51 | 5.40 | 5.92 | 
< 4.70 | 4.89 | < 4.70 | CCCCCCCCCCCCCCCCCCNC(=O)[C@H]1CSC(C2CCCCC2)N1 (some centres undefined) | < 4.70 | < 4.70 | 5.03 | 
< 4.70 | 5.23 | < 4.70 | CCCCCCCCCCCCCCCCCCNC(=O)[C@H]1CSC(c2ccc(C#N)cc2)N1 (some centres undefined) | < 4.70 | < 4.70 | 5.30 | 
4.35 | 4.91 | 4.41 | CCCCCCCNC(=O)[C@H]1CSC(c2ccccc2)N1 (some centres undefined) | 4.28 | 4.55 | 4.46 | 
5.06 | 5.68 | ~4.70 | CCCCCCCCCCCCCCCCCCNC(=O)[C@H]1CSC(c2ccc(OC)cc2)N1 (some centres undefined) | < 4.70 |  | 5.82 | 
5.41 | 6.09 | 5.40 | CCCCCCCCCCCCCCCCCCNC(=O)[C@H]1CSC(c2cc(OC)c(OC)c(OC)c2)N1 (some centres undefined) | 4.94 | 5.62 | 6.32 | 
< 4.70 | 4.87 |  | CCCCCCCCCCCCCCCCCCCNC(=O)[C@H]1CSC(c2ccccc2)N1.Cl (some centres undefined) |  | < 4.70 | 4.77 | IC50 [15]: No activity; IC50 ([6]; pc-3): No activity
8.57 | 8.70 | 8.47 | CC(=O)O[C@H]1C(=O)[C@@]2(C)[C@H]([C@H](OC(=O)c3ccccc3)[C@]3(O)C[C@H](OC(=O)[C@H](O)[C@@H](NC(=O)c4ccccc4)c4ccccc4)C(C)=C1C3(C)C)[C@]1(OC(C)=O)CO[C@@H]1C[C@@H]2O [PACLITAXEL] |  | 8.68 | 8.47 | 
